Data: ChEMBL document CHEMBL2385039 (Bioorg Med Chem, 2013)

Legend:
[1] = tested on: GABA transporter 3 (mGAT3, slc6a13, Mus musculus); assay: Inhibition of mouse GAT3 expressed in HEK cells assessed as remaining [3H]-GABA uptake at 100 uM after 25 mins by liquid scintillation counting analysis relative to control; conditions: HEK293
[2] = target: Sodium- and chloride-dependent GABA transporter 1 (Mus musculus, UniProt P31648); type: cell-based, HEK293
[3] = tested on: HEK293; assay: Inhibition of mouse GAT4 expressed in HEK cells assessed as remaining [3H]-GABA uptake at 100 uM after 25 mins by liquid scintillation counting analysis relative to control; type: cell-based
How it was run: (§1)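 The assay used the standardized [³H]GABA uptake format in HEK lines, each stably expressing one murine GAT subtype (mGAT1, mGAT2, mGAT3 or mGAT4). The value is the remaining [³H]GABA uptake with 100 μM test compound present.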

[4] = tested on: Betaine/GABA transporter BGT1 (mGAT2, slc6a12, Mus musculus); assay: Inhibition of mouse GAT2 expressed in HEK cells assessed as remaining [3H]-GABA uptake at 100 uM after 25 mins by liquid scintillation counting analysis relative to control; conditions: HEK293
[5] = cells; type: cell-based; conditions: HEK293
[6] = target: Sodium- and chloride-dependent GABA transporter 1 (Mus musculus) (UniProt P31648); assay: Inhibition of mouse GAT1 expressed in HEK cells assessed as remaining [3H]-GABA uptake at 100 uM after 25 mins by liquid scintillation counting analysis relative to control; type: cell-based; conditions: HEK293
How it was run: as §1

Compound | Activity [1] [%] | IC50 [2] [µM] | Activity [4] [%] | IC50 [5] [µM] | Activity [6] [%] | Activity [3] [%]
O=C(c1ccccc1)c1ccccc1/C=C/OCCN1CCCC(C(=O)O)C1 (configuration not stated) | 55.9 | 25.1 | 67.5 | – | – | 79.8
O=C(c1ccccc1F)c1cc(F)ccc1/C=C\OCCN1CCCC(C(=O)O)C1 (configuration not stated) | 43.5 | 0.759 | – | – | – | 45.1
O=C(O)[C@@H]1CCCN(CCC=C(c2ccccc2)c2ccccc2)C1 | – | 0.692 | – | 275 | – | –
O=C(c1cccc(F)c1)c1ccc(F)cc1/C=C/OCCN1CCCC(C(=O)O)C1 (configuration not stated) | – | 29.5 | – | 200 | – | –
O=C(c1ccccc1F)c1ccc(F)cc1/C=C/OCCN1CCCC(C(=O)O)C1 (configuration not stated) | 57.6 | 8.13 | 68.6 | – | – | 52.1
Cc1ccsc1C(=CCCN1CCC[C@@H](C(=O)O)C1)c1sccc1C | – | – | – | – | – | 73.4
O=C(O)C1CCCN(CCO/C=C/c2ccccc2Cc2ccccc2)C1 (configuration not stated) | – | 4.17 | 60.2 | 31.6 | – | –
O=C(c1ccccc1)c1ccccc1/C=C\OCCN1CCCC(C(=O)O)C1 (configuration not stated) | 59.8 | 7.08 | 72.3 | – | – | 72.4
O=C(O)C1CCCN(CCO/C=C\c2ccccc2Cc2ccccc2)C1 (configuration not stated) | 56 | 0.398 | 68.6 | – | – | 66
O=C(O)[C@@H]1CCCN(CCOCCc2ccccc2Cc2ccccc2)C1 | – | 0.1 | – | – | – | –
O=C(c1cccc(F)c1)c1ccc(F)cc1/C=C\OCCN1CCCC(C(=O)O)C1 (configuration not stated) | 83.6 | 2.63 | 96.1 | – | – | 52.1
O=C(c1ccccc1F)c1ccc(F)cc1/C=C\OCCN1CCCC(C(=O)O)C1 (configuration not stated) | 83.2 | 3.02 | 74.5 | – | – | 86.3
O=C(c1ccccc1F)c1cc(F)ccc1/C=C/OCCN1CCCC(C(=O)O)C1 (configuration not stated) | – | 10.7 | – | 67.6 | – | –
Cc1ccsc1C(=COCCN1CCC[C@@H](C(=O)O)C1)c1sccc1C | – | 0.0141 | – | – | – | –

Further lines, with some results ahead:

Activity [1] [%] | IC50 [2] [µM] | Activity [4] [%] | IC50 [5] [µM] | Activity [6] [%] | Compound | Activity [3] [%]
49.3 | 4.57 | 71.6 | – | – | O=C(O)C1CCCN(CCO/C=C/c2ccc(F)cc2Cc2ccc(F)cc2)C1 (configuration not stated) | 63.7
97.7 | 20.9 | 61.2 | – | – | O=C(c1ccc(F)cc1)c1ccc(F)cc1/C=C/OCCN1CCCC(C(=O)O)C1 (configuration not stated) | 94.3
59.3 | 6.76 | 70.5 | – | – | O=C(O)C1CCCN(CCO/C=C/c2cc(F)ccc2Cc2cccc(F)c2)C1 (configuration not stated) | 51.8
– | 0.302 | 71.1 | 49 | – | O=C(O)C1CCCN(CCO/C=C\c2cc(F)ccc2Cc2ccccc2F)C1 (configuration not stated) | –
68.8 | 1.86 | 71.4 | – | – | O=C(c1ccc(F)cc1)c1cc(F)ccc1/C=C/OCCN1CCCC(C(=O)O)C1 (configuration not stated) | 72.7
– | 0.302 | 60.3 | – | – | O=C(O)C1CCCN(CCO/C=C\c2cc(F)ccc2Cc2cccc(F)c2)C1 (configuration not stated) | 56
83.7 | 10.2 | 47.8 | – | – | O=C(O)C1CCCN(CCO/C=C/c2cc(F)ccc2Cc2ccccc2F)C1 (configuration not stated) | 53.8
– | 1.1 | – | – | – | O=C(O)C1CCCN(CCO/C=C\c2cc(F)ccc2Cc2ccc(F)cc2)C1 (configuration not stated) | 50.3
51.5 | – | 62.9 | – | 67.5 | O=C(c1cccc(F)c1)c1cc(F)ccc1/C=C/OCCN1CCCC(C(=O)O)C1 (configuration not stated) | 67.6
79.5 | 7.59 | 70.2 | – | – | O=C(c1ccc(F)cc1)c1ccc(F)cc1/C=C\OCCN1CCCC(C(=O)O)C1 (configuration not stated) | 82.2
62 | 8.91 | 58.1 | 93.3 | – | O=C(O)C1CCCN(CCO/C=C/c2cc(F)ccc2Cc2ccc(F)cc2)C1 (configuration not stated) | –
59.8 | 0.339 | 73 | – | – | O=C(c1ccc(F)cc1)c1cc(F)ccc1/C=C\OCCN1CCCC(C(=O)O)C1 (configuration not stated) | 44.8
80.1 | 2.69 | 57.5 | 58.9 | – | O=C(O)C1CCCN(CCO/C=C/c2ccc(F)cc2Cc2ccccc2F)C1 (configuration not stated) | –
– | 0.631 | 80.1 | 60.3 | – | O=C(O)C1CCCN(CCO/C=C\c2ccc(F)cc2Cc2ccccc2F)C1 (configuration not stated) | –
– | 1.17 | 64.8 | 25.7 | – | O=C(O)C1CCCN(CCO/C=C\c2ccc(F)cc2Cc2ccc(F)cc2)C1 (configuration not stated) | –
52.7 | 0.794 | 56.9 | – | – | O=C(c1cccc(F)c1)c1cc(F)ccc1/C=C\OCCN1CCCC(C(=O)O)C1 (configuration not stated) | 45.2
